ChEMBL document CHEMBL1122506, “Cardiac-slowing amidines containing the 3-thioindone group. Potential antianginal agents” (1983)

Experiments:
Canis familiaris [1] = experiment: Evaluated for the heart rate at dose 2.5 mg/kg in 4 animals by poldine tachycardia test; format: functional, Canis lupus familiaris
Outline: (§1)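 Poldine tachycardia: dogs prepared surgically as in the triazine method; poldine methyl sulfate 0.5 mg/kg iv, then 30 min later test agent in increasing doses (0.5/1.0/2.5 mg/kg) at 30-min intervals; read-out is the maximum percent decrease in heart rate at each dose.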

Canis familiaris [2] = species: Canis familiaris; experiment: Relative activity (fraction of the most active compound 24) was determined; format: functional, Canis lupus familiaris
Canis familiaris [3] = species: Canis familiaris; experiment: Percent decrease from initial heart rate (percent delta HR50/HR0 x 100) in dogs; format: functional, Canis lupus familiaris
Outline: (§2)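 Triazine tachycardia in conscious dogs: carotid artery and jugular vein catheterized with heparinized saline; 18 h after surgery, triazine vasodilator U20388 12 mg/kg po; about 1 h later, dog in sling with arterial pressure and ECG monitored. Test agent infused iv at 0.8 (mg/kg)/min to 30 mg/kg total. D50 = dose giving 50% of maximal slowing in that animal; ΔHR50 = heart-rate change at D50; CS index = %ΔHR50/D50.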

Canis familiaris [4] = species: Canis familiaris; experiment: Cardiac slowing index was measured for potency and efficacy; format: functional, Canis lupus familiaris; outline: as §2
Canis familiaris [5] = experiment: Evaluated for the heart rate at dose 0.5 mg/kg in 4 animals by poldine tachycardia test; format: functional, Canis lupus familiaris; outline: as §1
Canis familiaris [6] = experiment: Dose required to achieve 50 % of maximal cardiac slowing in triazine tachycardia test in conscious dog; format: functional, Canis lupus familiaris; outline: as §2
Canis familiaris [7] = experiment: Evaluated for the heart rate at dose 2.5 mg/kg in 4 animals by glucagon-induced tachycardia test; format: functional, Canis lupus familiaris
Canis familiaris [8] = experiment: Evaluated for the myocardial depression rating which is barely observable for the given compound in anesthetized, ganglion-blocked dog
Canis familiaris [9] = experiment: Evaluated for the heart rate at dose 5.0 mg/kg in 4 animals by glucagon-induced tachycardia test; format: functional, Canis lupus familiaris
Canis familiaris [10] = experiment: Evaluated for the heart rate at dose 1.0 mg/kg in 6 animals by aminophylline-induced sinus tachycardia test; format: functional, Canis lupus familiaris
Canis familiaris [11] = experiment: Evaluated for the heart rate at dose 5.0 mg/kg in 6 animals by aminophylline-induced sinus tachycardia test; format: functional, Canis lupus familiaris
Canis familiaris [12] = experiment: Change in heart rate at the above D50 dose in conscious dogs; format: functional, Canis lupus familiaris; outline: as §2
Canis familiaris [13] = experiment: Evaluated for the heart rate at dose 2.5 mg/kg in 6 animals by aminophylline-induced sinus tachycardia test; format: functional, Canis lupus familiaris
Canis familiaris [14] = experiment: Evaluated for the heart rate at dose 1.0 mg/kg in 4 animals by poldine tachycardia test; format: functional, Canis lupus familiaris; outline: as §1
Canis familiaris [15] = experiment: Evaluated for the heart rate at dose 2.5 mg/kg in 5 animals by glucagon-induced tachycardia test; format: functional, Canis lupus familiaris
Canis familiaris [16] = experiment: Evaluated for the heart rate at dose 2.5 mg/kg in 4 animals by aminophylline-induced sinus tachycardia test; format: functional, Canis lupus familiaris
Canis familiaris [17] = experiment: Evaluated for the heart rate at dose 1.0 mg/kg in 5 animals by glucagon-induced tachycardia test; format: functional, Canis lupus familiaris
Canis familiaris [18] = experiment: Evaluated for the heart rate at dose 1.0 mg/kg in 4 animals by aminophylline-induced sinus tachycardia test; format: functional, Canis lupus familiaris
Canis familiaris [19] = experiment: Evaluated for the heart rate at dose 5.0 mg/kg in 4 animals by aminophylline-induced sinus tachycardia test; format: functional, Canis lupus familiaris
Canis familiaris [20] = experiment: Myocardial depression rating in anesthetized, ganglion-blocked dog; Weak activity.
Canis familiaris [21] = experiment: Myocardial depression in anesthetized, ganglion-blocked dog; Moderate activity.
Canis familiaris [22] = experiment: Evaluated for the heart rate at dose 1.0 mg/kg in 4 animals by glucagon-induced tachycardia test; format: functional, Canis lupus familiaris
Canis familiaris [23] = species: Canis familiaris; experiment: Evaluated for the dose required to achieve 50 % of the maximal cardiac slowing in the triazine tachycardia test.; format: functional, Canis lupus familiaris; outline: as §2
Canis familiaris [24] = experiment: Myocardial depression in conscious dog; Moderate activity.; format: functional, Canis lupus familiaris, Myocardium
Canis familiaris [25] = experiment: Evaluated for the myocardial depression rating which is none for the given compound in anesthetized, ganglion-blocked dog
Canis familiaris [26] = experiment: Evaluated for the heart rate at dose 2.5 mg/kg in 3 animals by aminophylline-induced sinus tachycardia test; format: functional, Canis lupus familiaris
Canis familiaris [27] = experiment: Evaluated for the heart rate at dose 5.0 mg/kg in 3 animals by aminophylline-induced sinus tachycardia test; format: functional, Canis lupus familiaris
Canis familiaris [28] = experiment: Evaluated for the heart rate at dose 1.0 mg/kg in 3 animals by aminophylline-induced sinus tachycardia test; format: functional, Canis lupus familiaris
Canis familiaris [29] = species: Canis familiaris; experiment: Cardiac slowing index of the compound; format: functional, Canis lupus familiaris; outline: as §2
Canis familiaris [30] = experiment: Evaluated for the myocardial depression rating which is severe for the given compound in anesthetized, ganglion-blocked dog
Canis familiaris [31] = species: Canis familiaris; experiment: Percent decrease from the initial evaluated heart rate (percent delta HR50/HR0 x 100); format: functional, Canis lupus familiaris; outline: as §2

| Compound | Max decrease in heart rate (Canis familiaris [1]) | Relative activity (Canis familiaris [2]) | Delta HR50 (Canis familiaris [3]) | CS index (Canis familiaris [4]) | Max decrease in heart rate (Canis familiaris [5]) | D50 (Canis familiaris [6]) | Max decrease in heart rate (Canis familiaris [7]) | Max decrease in heart rate (Canis familiaris [9]) | Delta HR50 (Canis familiaris [12]) | Max decrease in heart rate (Canis familiaris [14]) | Max decrease in heart rate (Canis familiaris [22]) | further results |
| --- | --- | --- | --- | --- | --- | --- | --- | --- | --- | --- | --- | --- |
| COc1ccc(CC/N=C2/CCCN2C)cc1OC [MIXIDINE] | 35% | 0.18 | 19.6% | 5.9 | 12% | 3.3 mg/kg | 16% | 28% | -34 beats min-1 | 24% |  | MD (Canis familiaris [8]): 1; Max decrease in heart rate (Canis familiaris [10]): 6%; Max decrease in heart rate (Canis familiaris [11]): 33%; Max decrease in heart rate (Canis familiaris [13]): 25% |
| CCn1cc(SCC/N=C2\CCCN2C)c2ccccc21 | 47% | 0.85 | 21.8% | 27.2 | 18% | 0.8 mg/kg |  |  | -39 beats min-1 | 34% |  | Max decrease in heart rate (Canis familiaris [15]): 46%; Max decrease in heart rate (Canis familiaris [16]): 43%; Max decrease in heart rate (Canis familiaris [17]): 28%; Max decrease in heart rate (Canis familiaris [18]): 27%; Max decrease in heart rate (Canis familiaris [19]): 53%; MD (Canis familiaris [20]): 2 |
| CC(C)NCC(O)COc1cccc2ccccc12 (stereo not given) [PROPRANOLOL] | 38% | 0.13 | 28.5% | 4.2 | 21% |  | 9% |  | -66 beats min-1 | 32% | 3% | MD (Canis familiaris [21]): 3; Max decrease in heart rate (Canis familiaris [16]): 32%; Max decrease in heart rate (Canis familiaris [18]): 24%; Max decrease in heart rate (Canis familiaris [19]): 37%; D50 (Canis familiaris [23]): 6.7 mg/kg |
| CN1CCC/C1=N\CCSc1cn(C)c2ccccc12 | 47% | 0.52 | 20.2% | 16.8 | 24% | 1.2 mg/kg | 34% | 53% | -30 beats min-1 | 33% | 13% | Max decrease in heart rate (Canis familiaris [10]): 22%; Max decrease in heart rate (Canis familiaris [11]): 39%; MD (Canis familiaris [20]): 2; Max decrease in heart rate (Canis familiaris [13]): 32% |
| CN1CCC/C1=N\CCSc1cn(C/C=C/c2ccccc2)c2ccccc12 |  | 0.12 | 23.5% | 3.8 |  | 6.1 mg/kg |  |  | -58 beats min-1 |  |  | MD (Canis familiaris [24]): 3 |
| CN1CCN=C1NCCCCSc1c[nH]c2ccccc12 |  | 0.03 | 10.5% | 0.8 |  | 12.6 mg/kg |  |  | -27 beats min-1 |  |  | MD (Canis familiaris [25]): 0 |
| CCCn1cc(SCC/N=C2\CCCN2C)c2ccccc21 |  | 0.5 | 27.4% | 16.1 |  | 1.7 mg/kg |  |  | -60 beats min-1 |  |  | MD (Canis familiaris [8]): 1 |
| CC(C)COCC(CN(Cc1ccccc1)c1ccccc1)N1CCCC1 (stereo not given) [BEPRIDIL] | 25% | 0.23 | 14.8% | 7.4 | 10% | 2 mg/kg | 30% | 45% | -30 beats min-1 | 18% | 16% | Max decrease in heart rate (Canis familiaris [26]): 23%; Max decrease in heart rate (Canis familiaris [27]): 39%; MD (Canis familiaris [8]): 1; Max decrease in heart rate (Canis familiaris [28]): 13% |
| CN1CCC/C1=N\CCC1CNc2ccccc21 (stereo not given) |  | 0.13 | 12.2% | 3.5 |  | 3.5 mg/kg |  |  | -27 beats min-1 |  |  | MD (Canis familiaris [8]): 1 |
| CCCCCCCCn1cc(SCC/N=C2\CCCN2C)c2ccccc21 |  |  | 14.8% |  |  | 7.3 mg/kg |  |  | -32 beats min-1 |  |  | MD (Canis familiaris [21]): 2; CS index (Canis familiaris [29]): 2 |
| CCCc1[nH]c2ccccc2c1SCC/N=C1\CCCN1C |  | 0.11 | 29% | 3.7 |  | 7.9 mg/kg |  |  | -62 beats min-1 |  |  | MD (Canis familiaris [30]): 4 |
| CN1CCC/C1=N\CCSc1c[nH]c2ccccc12 | 33% | 0.26 | 20.4% | 8.2 | 9% | 2.5 mg/kg | 20% | 28% | -40 beats min-1 | 22% | 6% | MD (Canis familiaris [21]): 3; Max decrease in heart rate (Canis familiaris [16]): 22%; Max decrease in heart rate (Canis familiaris [18]): 10%; Max decrease in heart rate (Canis familiaris [19]): 39% |
| CCn1cc(CC/N=C2/CCCN2C)c2ccccc21 |  | 0.79 | 20.2% | 25.2 |  | 0.8 mg/kg |  |  | -48 beats min-1 |  |  | MD (Canis familiaris [25]): 0 |
| CN1CCCC1=NCCCCc1c[nH]c2ccccc12 |  | 0.11 | 19% | 3.1 |  | 6.1 mg/kg |  |  | -50 beats min-1 |  |  | MD (Canis familiaris [25]): 0 |
| Cc1[nH]c2ccccc2c1SCC/N=C1\CCCN1C | 30% | 0.14 |  | 4.5 | 15% | 4.5 mg/kg | 29% | 42% | -34 beats min-1 | 25% | 20% | Max decrease in heart rate (Canis familiaris [16]): 23%; Max decrease in heart rate (Canis familiaris [18]): 12%; Max decrease in heart rate (Canis familiaris [19]): 34%; Delta HR50 (Canis familiaris [31]): 20.2%; MD (Canis familiaris [20]): 2.5 |
| CCCc1[nH]c2ccccc2c1SCCNC1=NCCN1C |  | 0.2 | 13.2% | 6.3 |  | 2.1 mg/kg |  |  | -27 beats min-1 |  |  | MD (Canis familiaris [30]): 4 |
